The results in this text go back to ChEMBL document CHEMBL3525963, “Tissue distribution and elimination of [14C]apixaban in rats” (Drug Metab Dispos, 2011).

SMILES strings stand for the structures.

Holding throughout (conditions): in vivo
Data set [1] relates to Rattus norvegicus. The experiment in a line: Biodistribution in male Sprague-Dawley rat bone marrow at 5 mg/kg, po administered as single dose measured after 0.5 hrs. In kind it is ADME, organism-based. Details: dose 5 mg/kg, dosed compound name [14C]-apixaban, route oral. The gist of the method: (§1)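 Fasted male rats, 225-252 g, received [14C]apixaban by single oral gavage at 100 μCi/kg in 0.5% Tween 80/Labrafil. One rat was killed per time point and the carcass frozen. Tissue radioactivity was quantified by QWBA (40 µm sagittal sections, phosphor plate, [14C]glucose calibration) as µg eq apixaban/g, with LLOQ 0.037 μg eq/g.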

For data set [2], the system named is Brain. The experiment in a line: Biodistribution in female Sprague-Dawley rat brain at 5 mg/kg, po administered as single dose measured after 24 hrs. Details: dose 5 mg/kg, dosed compound name [14C]-apixaban, route oral. The data set is classed as ADME, organism-based. The gist of the method:
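[14C]Apixaban (1.0 mg/mL, 20 μCi/mL in 0.5% Tween 80 in Labrafil) given as a single oral gavage of 5 mg/kg (100 μCi/kg) to fasted female SD rats, one rat per time point. Carcasses were frozen in hexane/dry ice and cut into 40 µm sagittal sections for QWBA against [14C]glucose standards. Brain radioactivity is reported as µg eq/g, with LLOQ 0.037 µg eq/g.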

Data set [3] relates to Adrenal gland. The experiment in a line: Biodistribution in female Sprague-Dawley rat adrenal gland at 5 mg/kg, po administered as single dose measured after 1 hr. The data set is classed as ADME, organism-based. Details: dose 5 mg/kg, dosed compound name [14C]-apixaban, route oral. The gist of the method:
(§2)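 [¹⁴C]Apixaban given by oral gavage at 5 mg/kg (100 μCi/kg) in 0.5% Tween 80 in Labrafil (1.0 mg/mL dosing solution) to rats fasted overnight through 4 h post-dose. One rat per time point; carcass frozen in hexane/dry ice. Quantitative whole-body autoradiography used 40 µm sagittal sections and a phosphor imaging plate calibrated with [¹⁴C]glucose standards (0.001–6.5 μCi/g). Read-out in µg eq apixaban/g; LLOQ 0.037 μg eq/g.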

Data set [4] deals with Thymus. The experiment in a line: Biodistribution in female Sprague-Dawley rat thymus at 5 mg/kg, po administered as single dose measured after 0.5 hrs. The arrangement: dose 5 mg/kg, dosed compound name [14C]-apixaban, route oral. The data set is classed as ADME, organism-based. The gist of the method: as §2
In another data set the test system is Muscle tissue. The experiment in a line: Biodistribution in male Sprague-Dawley rat muscle at 5 mg/kg, po administered as single dose measured after 24 hrs. In kind it is ADME, organism-based. The arrangement: dose 5 mg/kg, dosed compound name [14C]-apixaban, route oral. The gist of the method: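 [14C]apixaban (1.0 mg/mL, 20 μCi/mL) in 0.5% Tween 80 in Labrafil, given by oral gavage at 100 μCi/kg to male rats (225-252 g) fasted overnight through 4 h post-dose. One rat per time point. Carcasses frozen in hexane/dry ice and cut into 40 µm sagittal sections. QWBA read on phosphor plates against [14C]glucose standards, reported as µg eq/g. LLOQ 0.037 µg eq/g.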

Data set [5] relates to Thymus. The experiment in a line: Biodistribution in male Sprague-Dawley rat thymus at 5 mg/kg, po administered as single dose measured after 24 hrs. In kind it is ADME, organism-based. The arrangement: dose 5 mg/kg, dosed compound name [14C]-apixaban, route oral. The gist of the method: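 Fasted male SD rats (225-252 g) each received one oral gavage dose of [14C]apixaban, 5 mg/kg (100 μCi/kg), in 0.5% Tween 80/Labrafil vehicle. One rat was killed per time point, from 0.5 to 168 h. Frozen carcasses were cut into 40 µm sagittal whole-body sections and read by QWBA phosphor imaging against [14C]glucose calibrants. Results are in µg apixaban eq/g; BLQ <0.037 µg eq/g.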

The subject of data set [6] is Brain. The experiment in a line: Biodistribution in male Sprague-Dawley rat brain at 5 mg/kg, po administered as single dose measured after 1 hr. In kind it is ADME, organism-based. Details: dose 5 mg/kg, dosed compound name [14C]-apixaban, route oral.
Data set [7] concerns Rattus norvegicus. The experiment in a line: Biodistribution in male Sprague-Dawley rat brown fat at 5 mg/kg, po administered as single dose measured after 1 hr. The data set is classed as ADME, organism-based, Brown adipose tissue. The arrangement: dose 5 mg/kg, dosed compound name [14C]-apixaban, route oral. The gist of the method: as §1
Data set [8] relates to Pancreas. The experiment in a line: Biodistribution in pregnant Sprague-Dawley rat pancreas at 5 mg/kg, po administered as single dose measured after 8 hrs. In kind it is ADME, organism-based. The arrangement: dose 5 mg/kg, dosed compound name [14C]-apixaban, route oral. The gist of the method: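 Pregnant SD rats (270-319 g) were fasted overnight and given one oral gavage of 5 mg/kg (100 μCi/kg) in 0.5% Tween 80 in Labrafil. One rat was euthanized per time point (0.5, 1, 4, 8, 24, 48 h) and the carcass frozen. 40 µm sagittal sections were phosphor-imaged against [14C]glucose standards and results reported as µg eq/g; LLOQ 0.037 µg eq/g.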

Data set [9] concerns Rattus norvegicus. The experiment in a line: Biodistribution in pregnant Sprague-Dawley rat pituitary gland at 5 mg/kg, po administered as single dose measured after 8 hrs. In kind it is ADME, organism-based. Details: dose 5 mg/kg, dosed compound name [14C]-apixaban, route oral.
Another data set has as its system Spleen. The experiment in a line: Biodistribution in pregnant Sprague-Dawley rat spleen at 5 mg/kg, po administered as single dose measured after 8 hrs. The data set is classed as ADME, organism-based. Details: dose 5 mg/kg, dosed compound name [14C]-apixaban, route oral.
The test system of data set [10] is Rattus norvegicus. The experiment in a line: Biodistribution in pregnant Sprague-Dawley rat placenta at 5 mg/kg, po administered as single dose measured after 24 hrs. The data set is classed as ADME, organism-based. The arrangement: dose 5 mg/kg, dosed compound name [14C]-apixaban, route oral.
The subject of data set [11] is Liver. The experiment in a line: Biodistribution in female Sprague-Dawley rat liver at 5 mg/kg, po administered as single dose measured after 0.5 hrs. The data set is classed as ADME, organism-based. The arrangement: dose 5 mg/kg, dosed compound name [14C]-apixaban, route oral. The gist of the method:
(§3)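 Quantitative whole-body autoradiography was run after a single 5 mg/kg (100 μCi/kg) oral gavage to fasted female or pregnant SD rats, one rat per time point. Carcasses were frozen in hexane/dry ice, and 40 µm sagittal sections were dried at −20°C for at least 48 h. Sections were exposed to a phosphor plate alongside [14C]glucose standards (0.001–6.5 µCi/g). Results are µg eq/g, with LLOQ 0.037 µg eq/g.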

For data set [12], the system named is Blood. The experiment in a line: AUC (0 to infinity) in male Sprague-Dawley rat blood at 5 mg/kg, po administered as single dose. In kind it is ADME, organism-based. Details: time infinity, dose 5 mg/kg, dosed compound name [14C]-apixaban, route oral.
The test system of data set [13] is Blood. The experiment in a line: AUC (0 to infinity) in lactating Sprague-Dawley rat blood at 5 mg/kg, po administered as single dose. The arrangement: time infinity, dose 5 mg/kg, dosed compound name [14C]-apixaban, route oral. The data set is classed as ADME, organism-based.
The next data set relates to Harderian gland. The experiment in a line: Biodistribution in female Sprague-Dawley rat harderian gland at 5 mg/kg, po administered as single dose measured after 4 hrs. The data set is classed as ADME, organism-based. Details: dose 5 mg/kg, dosed compound name [14C]-apixaban, route oral. The gist of the method: as §2
The subject of data set [14] is Rattus norvegicus. The experiment in a line: Biodistribution in female Sprague-Dawley rat brown fat at 5 mg/kg, po administered as single dose measured after 4 hrs. In kind it is ADME, organism-based, Brown adipose tissue. Details: dose 5 mg/kg, dosed compound name [14C]-apixaban, route oral. The gist of the method: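 [14C]apixaban (20 μCi/mL in dosing solution) in 0.5% Tween 80 in Labrafil given by oral gavage to fasted female rats, 206-213 g, at 100 μCi/kg. One rat per time point was euthanized and snap-frozen. Sagittal 40 µm whole-body sections were read by QWBA phosphor imaging against [14C]glucose standards. Results are in µg eq apixaban/g, with LLOQ 0.037 μg eq/g.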

For data set [15], the system named is Pancreas. The experiment in a line: Biodistribution in female Sprague-Dawley rat pancreas at 5 mg/kg, po administered as single dose measured after 1 hr. The data set is classed as ADME, organism-based. The arrangement: dose 5 mg/kg, dosed compound name [14C]-apixaban, route oral. The gist of the method: as §2
Data set [16] concerns Liver. The experiment in a line: Biodistribution in female Sprague-Dawley rat liver at 5 mg/kg, po administered as single dose measured after 1 hr. The data set is classed as ADME, organism-based. Details: dose 5 mg/kg, dosed compound name [14C]-apixaban, route oral. The gist of the method: as §3
Data set [17] deals with Rattus norvegicus. The experiment in a line: Biodistribution in pregnant Sprague-Dawley rat bone marrow at 5 mg/kg, po administered as single dose measured after 0.5 hrs. In kind it is ADME, organism-based. Details: dose 5 mg/kg, dosed compound name [14C]-apixaban, route oral.
Data set [18] relates to Liver. The experiment in a line: Biodistribution in pregnant Sprague-Dawley rat liver at 5 mg/kg, po administered as single dose measured after 0.5 hrs. In kind it is ADME, organism-based. The arrangement: dose 5 mg/kg, dosed compound name [14C]-apixaban, route oral. The gist of the method:
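Fasted pregnant SD rats (n=6, 270-319 g) each received one oral gavage dose of [14C]apixaban, 5 mg/kg (100 μCi/kg), in 0.5% Tween 80/Labrafil. One rat was killed at each of 0.5, 1, 4, 8, 24 and 48 h. Carcasses were frozen in hexane/dry ice, cut into 40 µm sagittal sections, exposed to phosphor plates and quantified against [14C]glucose standards as µg eq/g. LLOQ was 0.037 µg eq/g.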

For data set [19], the system named is Adrenal gland. The experiment in a line: Biodistribution in pregnant Sprague-Dawley rat adrenal gland at 5 mg/kg, po administered as single dose measured after 1 hr. In kind it is ADME, organism-based. Details: dose 5 mg/kg, dosed compound name [14C]-apixaban, route oral.
Data set [20] relates to Rattus norvegicus. The experiment in a line: Biodistribution in pregnant Sprague-Dawley rat salivary gland at 5 mg/kg, po administered as single dose measured after 1 hr. The data set is classed as ADME, organism-based. Details: dose 5 mg/kg, dosed compound name [14C]-apixaban, route oral.

As to `COc1ccc(-n2nc(C(N)=O)c3c2C(=O)N(c2ccc(N4CCCC[14C]4=O)cc2)CC3)cc1`, the Radiolabel recovery is reported as 0.26 ugequiv/g in the data set with Rattus norvegicus [1]; below 0.037 ugequiv/g in the data set on Brain [2]; 1.1 ugequiv/g in the data set on Adrenal gland [3]; 0.2 ugequiv/g with Thymus [4]; below 0.037 ugequiv/g in the data set on Muscle tissue; “Not detected assumed BLQ” with Thymus [5]. For the same compound, the Radiolabel recovery in the data set with Brain [6] is on record as below 0.037 ugequiv/g; in the data set with Rattus norvegicus [7], 0.94 ugequiv/g; in the data set with Pancreas [8], 0.09 ugequiv/g; with Rattus norvegicus [9], 0.19 ugequiv/g; with Spleen, 0.05 ugequiv/g; with Rattus norvegicus [10] it was below 0.037 ugequiv/g. Moreover, the Radiolabel recovery in the data set on Liver [11] was found to be 2.67 µgequiv/g; in the data set with Harderian gland, 1.12 ugequiv/g; in the data set on Rattus norvegicus [14], 0.61 ugequiv/g; in the data set with Pancreas [15], 0.62 ugequiv/g; with Liver [16], 4.31 ugequiv/g; with Rattus norvegicus [17], 0.5 ugequiv/g. Moreover, the Radiolabel recovery in the data set on Liver [18] stood at 6.77 ugequiv/g; with Adrenal gland [19] it was 1.9 ugequiv/g; with Rattus norvegicus [20], 0.95 ugequiv/g. Further, the figures for the AUC in the data set on Blood [12] and in the data set on Blood [13] were 4300 ngequiv.hr/g and 1960 ngequiv.hr/g, respectively.
